Data taken from ChEMBL document CHEMBL1800016, “Novel thiazolidinedione derivatives with anti-obesity effects: dual action as PTP1B inhibitors and PPAR-γ activators” (Bioorg Med Chem Lett, 2010).
Calls of active or inactive are those of the source. The calls are words filed in the database; no cut-off is given here.

Columns and labels:
[1] = Selectivity ratio of IC50 for TC-PTP to IC50 for PTP1B
[2] = Inhibition of YOP assessed as p-nitrophenol release from pNPP substrate preincubated for 10 mins
Procedure, shortened: (§1)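 IC50 values against the PTP panel, with enzymes prepared as described in the supplementary material. Values are means ± SD of two or more experiments.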

Mus musculus [3] = experiment: Antiobesity activity in high fat diet-fed diabetic C57BL/6J Jms Slc mouse model assessed as decrease in serum triglyceride level at 2.6 mg/day administered with food for 4 weeks; type: functional
Procedure, shortened: (§2)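 DIO mice were fed HFD for 8 wk, then HFD containing 0.1% w/w compound (about 2.6 mg/day/mouse) for 4 wk. At the end of feeding, mice were deprived of food overnight. Serum total cholesterol, triglyceride and NEFA were then measured. Values are mean ± SEM.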

Mus musculus [4] = experiment: Toxicity in high fat diet-fed diabetic C57BL/6J Jms Slc mouse model assessed as change in weight of lung at 2.6 mg/day administered with food for 4 weeks; type: organism-based; details: in vivo, po, 672 h
Procedure, shortened: (§3)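 At the end of the 4 wk in-feed dosing (about 2.6 mg/day/mouse in HFD), liver, kidney and lung weights were compared across the lean LFD, HFD control and treated groups.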

[5] = target: Receptor-type tyrosine-protein phosphatase F (Homo sapiens, UniProt P10586); experiment: Inhibition of membrane proximal catalytic domain of LAR-D1 assessed as p-nitrophenol release from pNPP substrate preincubated for 10 mins; procedure, shortened: as §1
[6] = target: Tyrosine-protein phosphatase non-receptor type 6 (Homo sapiens, UniProt P29350); experiment: Inhibition of catalytic domain of SHP-1 expressed in Escherichia coli assessed as p-nitrophenol release from pNPP substrate preincubated for 10 mins; procedure, shortened: as §1
[7] = target: T1, Tyrosine-protein phosphatase non-receptor type 1 (Homo sapiens, UniProt P18031); experiment: Inhibition of PTP1B expressed in Escherichia coli assessed as p-nitrophenol release from pNPP substrate preincubated for 10 mins; procedure, shortened: as §1
T1 sequence (P18031 whole entry): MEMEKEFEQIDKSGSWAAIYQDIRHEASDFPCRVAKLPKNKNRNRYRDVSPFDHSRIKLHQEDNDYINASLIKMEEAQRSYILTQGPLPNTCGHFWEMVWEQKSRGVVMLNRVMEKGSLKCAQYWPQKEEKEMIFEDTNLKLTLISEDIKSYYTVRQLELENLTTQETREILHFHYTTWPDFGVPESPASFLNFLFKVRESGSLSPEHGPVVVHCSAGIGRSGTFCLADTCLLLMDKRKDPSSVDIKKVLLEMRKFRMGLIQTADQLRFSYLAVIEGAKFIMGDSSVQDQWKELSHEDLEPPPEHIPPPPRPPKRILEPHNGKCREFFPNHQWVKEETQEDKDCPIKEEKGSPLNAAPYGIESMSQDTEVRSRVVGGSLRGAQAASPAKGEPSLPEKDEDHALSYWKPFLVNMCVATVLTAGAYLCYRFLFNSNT

Mus musculus [8] = experiment: Antiobesity activity in high fat diet-fed diabetic C57BL/6J Jms Slc mouse model assessed as reduction in body weight at 2.6 mg/day administered with food for 4 weeks; type: functional
Procedure, shortened: (§4)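 DIO male C57BL/6J Jms Slc mice were fed a 45%-fat HFD for 8 wk, then HFD with 0.1% w/w compound in feed (about 2.6 mg/day/mouse) for 4 wk. A 10%-fat LFD lean group ran throughout. Measures were weight gain, feed efficiency (weight gain/kcal ×100), and epididymal and retroperitoneal fat pad weights. n = 8/group; mean ± SEM; one-way ANOVA.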

Mus musculus [9] = experiment: Toxicity in high fat diet-fed diabetic C57BL/6J Jms Slc mouse model assessed as change in weight of liver at 2.6 mg/day administered with food for 4 weeks; type: organism-based; details: in vivo, po, 672 h; procedure, shortened: as §3
Mus musculus [10] = experiment: Antidiabetic activity in high fat diet-fed diabetic C57BL/6J Jms Slc mouse model assessed as normalization of fasting blood glucose level at 2.6 mg/day administered with food for 4 weeks measured 60 mins after last dose by glucose tolerance test in presence of glucose; type: functional, organism-based
Procedure, shortened: (§5)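 Mice were male C57BL/6J Jms Slc, 5 wk old after 1 wk acclimatization. They were fed a 45%-fat HFD for 8 wk, then HFD with compound mixed in (1.0 g/kg diet, about 2.6 mg/day/mouse, 78 mg/day/kg) for 4 wk. Each mouse was fasted 6 h from the start of the light cycle and fasting glucose was measured. Glucose 1.0 g/kg was then given i.p., with readings at 60 and 90 min.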

Mus musculus [11] = experiment: Antiobesity activity in high fat diet-fed diabetic C57BL/6J Jms Slc mouse model assessed as decrease in epididymal fat at 2.6 mg/day administered with food for 4 weeks; type: functional; procedure, shortened: as §4
Mus musculus [12] = experiment: Antidiabetic activity in high fat diet-fed diabetic C57BL/6J Jms Slc mouse model assessed as normalization of fasting blood glucose level at 2.6 mg/day administered with food for 4 weeks measured 90 mins after last dose by glucose tolerance test in presence of glucose; type: functional, organism-based; procedure, shortened: as §5
Mus musculus [13] = experiment: Antiobesity activity in high fat diet-fed diabetic C57BL/6J Jms Slc mouse model assessed as decrease in total cholesterol level in serum at 2.6 mg/day administered with food for 4 weeks; type: functional; procedure, shortened: as §2
[14] = target: T2, Tyrosine-protein phosphatase non-receptor type 1 (Homo sapiens) (UniProt P18031); experiment: Mixed type inhibition of PTP1B expressed in Escherichia coli
T2 sequence (whole entry): T1 sequence (P18031 whole entry)

Mus musculus [15] = experiment: Antiobesity activity in high fat diet-fed diabetic C57BL/6J Jms Slc mouse model assessed as weight gain/kcal at 2.6 mg/day administered with food for 4 weeks; type: functional; procedure, shortened: as §4
Mus musculus [16] = experiment: Antidiabetic activity in high fat diet-fed diabetic C57BL/6J Jms Slc mouse model assessed as normalization of fasting blood glucose level measured after 6 hrs of fasting at 2.6 mg/day administered with food for 4 weeks measured 90 mins after last dose by glucose tolerance test; type: functional, organism-based; procedure, shortened: as §5
Mus musculus [17] = experiment: Antidiabetic activity in high fat diet-fed diabetic C57BL/6J Jms Slc mouse model assessed as normalization of blood glucose level at 2.6 mg/day administered with food for 4 weeks measured 90 mins after last dose by glucose tolerance test; type: functional, organism-based; procedure, shortened: as §5

Sequence of Receptor-type tyrosine-protein phosphatase F (P10586 whole entry, the tested form may be a part): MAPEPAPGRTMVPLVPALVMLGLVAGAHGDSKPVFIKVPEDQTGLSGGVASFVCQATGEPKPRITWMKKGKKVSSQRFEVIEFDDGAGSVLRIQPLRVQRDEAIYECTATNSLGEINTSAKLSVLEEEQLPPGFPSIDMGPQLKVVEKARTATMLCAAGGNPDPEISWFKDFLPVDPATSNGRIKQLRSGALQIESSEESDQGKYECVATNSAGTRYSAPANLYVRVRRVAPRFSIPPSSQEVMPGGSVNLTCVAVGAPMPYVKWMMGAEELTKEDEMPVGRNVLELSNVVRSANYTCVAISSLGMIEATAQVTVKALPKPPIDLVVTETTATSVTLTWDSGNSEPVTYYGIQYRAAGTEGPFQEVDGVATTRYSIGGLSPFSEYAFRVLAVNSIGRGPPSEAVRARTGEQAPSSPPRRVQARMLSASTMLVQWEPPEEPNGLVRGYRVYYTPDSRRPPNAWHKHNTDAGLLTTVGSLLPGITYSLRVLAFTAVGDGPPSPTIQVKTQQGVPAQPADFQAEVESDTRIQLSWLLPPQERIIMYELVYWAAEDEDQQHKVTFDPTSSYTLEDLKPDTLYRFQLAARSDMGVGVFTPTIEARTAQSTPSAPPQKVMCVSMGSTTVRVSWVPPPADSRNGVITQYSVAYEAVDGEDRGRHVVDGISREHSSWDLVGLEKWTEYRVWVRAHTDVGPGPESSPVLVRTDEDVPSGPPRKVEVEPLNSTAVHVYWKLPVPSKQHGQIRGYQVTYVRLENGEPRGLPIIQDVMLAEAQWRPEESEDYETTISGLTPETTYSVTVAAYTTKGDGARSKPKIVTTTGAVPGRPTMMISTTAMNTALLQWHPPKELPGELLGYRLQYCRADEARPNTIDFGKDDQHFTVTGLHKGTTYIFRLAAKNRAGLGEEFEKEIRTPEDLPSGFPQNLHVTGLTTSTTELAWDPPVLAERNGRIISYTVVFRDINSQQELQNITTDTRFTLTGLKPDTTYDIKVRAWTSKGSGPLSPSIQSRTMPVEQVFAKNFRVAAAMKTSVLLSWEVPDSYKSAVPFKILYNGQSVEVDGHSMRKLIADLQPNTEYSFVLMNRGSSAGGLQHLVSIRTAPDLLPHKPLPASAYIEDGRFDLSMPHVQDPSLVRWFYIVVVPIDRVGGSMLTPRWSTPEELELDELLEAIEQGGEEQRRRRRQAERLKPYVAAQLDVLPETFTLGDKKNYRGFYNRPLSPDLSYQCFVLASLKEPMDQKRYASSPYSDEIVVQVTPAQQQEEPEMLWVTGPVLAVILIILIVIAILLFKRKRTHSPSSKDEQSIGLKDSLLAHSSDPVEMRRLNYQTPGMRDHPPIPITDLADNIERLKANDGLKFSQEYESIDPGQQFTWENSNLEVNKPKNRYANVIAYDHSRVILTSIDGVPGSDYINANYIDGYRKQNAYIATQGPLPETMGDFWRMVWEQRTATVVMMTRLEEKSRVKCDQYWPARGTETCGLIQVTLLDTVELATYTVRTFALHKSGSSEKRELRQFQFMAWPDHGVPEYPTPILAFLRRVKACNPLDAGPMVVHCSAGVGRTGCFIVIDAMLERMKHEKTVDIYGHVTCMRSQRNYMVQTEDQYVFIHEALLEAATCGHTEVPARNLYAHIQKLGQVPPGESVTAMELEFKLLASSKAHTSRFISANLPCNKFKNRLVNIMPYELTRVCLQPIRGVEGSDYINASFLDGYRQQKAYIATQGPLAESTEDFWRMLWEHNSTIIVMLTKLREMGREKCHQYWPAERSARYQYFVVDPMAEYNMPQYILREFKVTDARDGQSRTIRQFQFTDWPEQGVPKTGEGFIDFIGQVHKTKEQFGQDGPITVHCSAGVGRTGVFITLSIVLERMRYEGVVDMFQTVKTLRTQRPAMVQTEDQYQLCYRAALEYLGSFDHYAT
Sequence of Tyrosine-protein phosphatase non-receptor type 6 (P29350 whole entry, the tested form may be a part): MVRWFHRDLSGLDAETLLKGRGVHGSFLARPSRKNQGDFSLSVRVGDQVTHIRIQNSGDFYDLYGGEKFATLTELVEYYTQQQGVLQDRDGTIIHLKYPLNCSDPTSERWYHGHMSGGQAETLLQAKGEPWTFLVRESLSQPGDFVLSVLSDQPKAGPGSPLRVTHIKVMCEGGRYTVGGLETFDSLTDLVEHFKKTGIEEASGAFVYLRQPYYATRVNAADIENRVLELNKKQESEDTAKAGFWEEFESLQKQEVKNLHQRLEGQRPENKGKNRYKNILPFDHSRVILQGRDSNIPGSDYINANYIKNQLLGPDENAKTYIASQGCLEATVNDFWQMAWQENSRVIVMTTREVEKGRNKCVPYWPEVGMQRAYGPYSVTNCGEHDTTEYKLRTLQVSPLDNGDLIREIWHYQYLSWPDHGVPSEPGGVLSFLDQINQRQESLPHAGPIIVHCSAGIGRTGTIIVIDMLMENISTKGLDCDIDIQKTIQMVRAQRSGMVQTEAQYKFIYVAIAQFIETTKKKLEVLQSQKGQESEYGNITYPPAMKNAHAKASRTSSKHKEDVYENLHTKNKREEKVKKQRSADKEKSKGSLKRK

Ratio IC50 [1]: > 10
IC50 [2]: 3.9 µM
IC50 [5]: > 100 µM
IC50 [6]: 3 µM
IC50 [7]: 1.3 µM
inhibition [14]: Active
SMILES: Cc1ccc(S(=O)(=O)Oc2cc(OCc3ccc(C(F)(F)F)cc3)c(/C=C3\SC(=O)NC3=O)cc2Br)cc1
Activity (Mus musculus [3]): 76 mg/dL
Activity (Mus musculus [4]): Non-toxic
Activity (Mus musculus [8]): 2 g
Activity (Mus musculus [9]): Non-toxic
Activity (Mus musculus [10]): inactive
Activity (Mus musculus [11]): 1.29 g
Activity (Mus musculus [12]): inactive
Activity (Mus musculus [13]): 124 mg/dL
feed efficiency (Mus musculus [15]): 0.57 g/100 kcal
Activity (Mus musculus [16]): inactive
Activity (Mus musculus [17]): Active
